Published values of several laboratories.
Compare with care: the assays were run in different laboratories.
Target: Serine/threonine-protein kinase PAK 6 (PAK6, Homo sapiens, UniProt Q9NQU5)

CCCOc1ccc([C@@H]2[C@@H](C(=O)O)[C@H](c3ccc4c(c3)OCO4)CN2CC(=O)Nc2c(CC)cccc2CC)cc1  remaining binding (cell-free assay; competition with immobilised ligand; 1 µM): 83%
Cc1ccc(C(=O)NCc2ccsc2)cc1C#Cc1cn(C(C)C)c2ncnc(N)c12  activity vs control (enzyme activity; inhibitor; 1 µM): 108%
CN(C)c1nccc(-c2cnn3ncccc23)n1  remaining binding (binding; 1 µM): 100%
CCOCCn1cc(C(=O)Nc2ccc(-n3nc(-c4cccnc4)cc3C(F)(F)F)cn2)ccc1=O  remaining binding (cell-free assay; competition with immobilised ligand; 1 µM): 100%
CC/C(=N\NC(=O)NCc1cccc(O)c1)c1ccc(O)c(C)c1O  inhibition (enzyme activity; inhibitor; 0.1 µM): 1.5%
O=C(O)[C@@H]1[C@@H](Cn2nnc3ccccc3c2=O)CC[C@H]1C(=O)c1ccc(OCCC2CCOCC2)cc1  remaining binding (cell-free assay; competition with immobilised ligand; 1 µM): 99%
CC(C)(C)c1nc2c(s1)c1nc(N)ncc1c1ccc(NS(=O)(=O)c3c(F)cccc3F)c(F)c12  remaining activity (enzyme activity; inhibitor; radiometric; 1 µM): 89%
Cn1nc(C(=O)NCc2ccc(C(=O)O)cc2)cc1-c1ccc2[nH]ccc2c1  remaining binding (cell-free assay; competition with immobilised ligand; 0.1 µM): 96%
Nc1nc(NC2CCCCC2)sc1C(=O)c1ccccc1  remaining activity (enzyme activity; inhibitor; 10 µM): 93%
CCCOc1ccc(OC)c(F)c1C(=O)c1ccc(C(=O)N[C@@H]2CNC[C@H]2NC(=O)c2ccc3[nH]ncc3c2)cc1  remaining activity (enzyme activity; inhibitor; 10 µM): 68%
CNC(=O)c1cc(Oc2ccc(NC(=O)Nc3ccc(Cl)c(C(F)(F)F)c3)cc2)ccn1  inhibition (enzyme activity; inhibitor; 0.3 µM): -33%
CC(=O)N1CCC(c2ccc(C(=O)NC3=NCCN3)cc2C(F)(F)F)CC1  remaining binding (cell-free assay; competition with immobilised ligand; 1 µM): 100%
COc1cc(Nc2cnc(C#N)c(O[C@H](C)CN(C)C)n2)ncc1-c1cnn(C)c1  remaining activity (enzyme activity; inhibitor; radiometric; 10 µM): 43%
Cc1cc(NC(=O)c2cccc3cc(-c4cccc5[nH]nc(N)c45)ccc23)ccc1F  activity vs control (enzyme activity; inhibitor; 0.1 µM): 104%
O=C(Nc1cnn(-c2csc(C(=O)NC3COC3)c2)c1)Nc1ccccc1Cl  remaining activity (enzyme activity; inhibitor; 5 µM): 131%
FC(F)c1nc2ccccc2n1-c1nc(N2CCOCC2)nc(N2CCOCC2)n1  remaining activity (enzyme activity; inhibitor; 10 µM): 93%
Cc1ccc(Nc2nccc(N(C)c3ccc4c(C)n(C)nc4c3)n2)cc1S(N)(=O)=O  remaining signal (cell-free assay; inhibitor; 0.5 µM): 105%
Cn1cc(Cl)c2c(Oc3c(F)cc(Nc4cc(Cl)nc(N)n4)cc3F)ccnc21  remaining binding (cell-free assay; competition with immobilised ligand; 0.1 µM): 100%
O=C1NC(=O)c2cc(Nc3ccc(F)cc3)c(Nc3ccc(F)cc3)cc21  remaining signal (cell-free assay; 0.5 µM): 106%
Cc1ccc(NC(=O)c2ccc(C)c(C(F)(F)F)c2)cc1C#Cc1nn(C2CCC(O)CC2)c2ncnc(N)c12 (centres unmarked)  remaining signal (cell-free assay; 10 µM): 92%
